In ChEMBL document CHEMBL1132143, “Effect of A-ring modifications on the DNA-binding behavior and cytotoxicity of pyrrolo[2,1-c][1,4]benzodiazepines” (J Med Chem, 1999):

Assays:
[1] = Tested for cytotoxicity against ADJ/PC6 mouse plasmacytoma; type: functional, cell-based
Summary of the method: (§1)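 ADJ/PC6 mouse plasmacytoma grown in suspension. Seeded day 0 at 3–5 × 10^4 cells/mL in Dulbecco's medium with 20% horse serum. Log-phase confirmed day 1, then compound added for 72 h at 37 °C. Cells counted day 4 by Coulter counter. IC50 is the dose giving 50% growth inhibition versus solvent controls. Screened 10^-4–10^-11 M in 10-fold steps, <0.05% v/v DMSO.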

[2] = system: Calf thymus DNA; test: Tested for thermal denaturation against CT-DNA at 0 hours; type: nucleic-acid assay; settings: Bos taurus
Summary of the method: (§2)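 CT-DNA (42% G+C) at 100 μM in DNA phosphate with compound at 20 μM (5:1 ratio). Buffer pH 7.00, 10 mM sodium phosphate, 1 mM EDTA, ≤0.6% v/v MeOH. Incubated at 37.0 °C for the stated time. Melted at 1 °C/min from 45 to 98 °C, read at 260 nm. ΔTm is Tm with ligand minus free DNA Tm, MeOH-corrected; mean ± SD of ≥3 runs.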

[3] = system: L1210; test: Tested for cytotoxicity against L1210 mouse Leukemia cell; type: functional, cell-based
Summary of the method: (§3)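 L1210 mouse leukemia grown in suspension. Seeded day 0 at 10^4 cells/mL in RPMI 1640 with 10% horse serum. Log phase checked day 1, then compound added for 48 h at 37 °C. Cells counted day 3 by Coulter counter. IC50 is 50% growth inhibition versus solvent-treated controls. Dose range 10^-4–10^-11 M in 10-fold steps, <0.05% v/v DMSO.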

[4] = system: Calf thymus DNA; test: Tested for thermal denaturation against CT-DNA at 4 hours; type: nucleic-acid assay; settings: Bos taurus; summary of the method: as §2
[5] = system: CH1; test: Tested for cytotoxicity against CH1 human ovarian cells; type: functional, cell-based
Summary of the method: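 CH1 human ovarian monolayer, plated day 0 at 100–200 cells per T25 flask in Dulbecco's medium with 10% fetal calf serum and allowed to attach overnight. Compound added day 1 and left continuously at 37 °C. Colonies fixed day 9 in EtOH, stained with methylene blue and counted. IC50 is 50% inhibition versus solvent controls. Range 10^-4–10^-11 M, 10-fold steps.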

[6] = system: Calf thymus DNA; test: Tested for thermal denaturation against CT-DNA; settings: Bos taurus
[7] = Tested for cytotoxicity against ADJ/PC6 plasmacytoma; type: functional, cell-based, Mus musculus; summary of the method: as §1
[8] = system: Calf thymus DNA; test: Tested for thermal denaturation against CT-DNA at 18 hours; settings: Bos taurus
[9] = system: L1210; test: Tested for cytotoxicity against L1210 Leukemia cell; type: functional, cell-based; settings: Mus musculus; summary of the method: as §3

Structure (SMILES)	ΔTm [2] [°C]	ΔTm [4] [°C]	ΔTm [6] [°C]	ΔTm [8] [°C]	IC50 [1] [nM]	IC50 [3] [nM]	IC50 [5] [nM]	IC50 [7] [nM]	IC50 [9] [nM]
COc1cc2c(cc1O)N=C[C@@H]1CCCN1C2=O	0.3	0.5					100	330	
CO[C@H]1Nc2nccnc2C(=O)N2CCC[C@@H]12	0.3	0.6	0.7				17000		
C/C=C1\C[C@H]2C=Nc3cc(O)c(OC)cc3C(=O)N2C1	1	2.4		2.6			0.13	1.8	3.7
COC1Nc2c(ccc(C)c2O)C(=O)N2C=C(/C=C/C(N)=O)C[C@@H]12 (some centres undefined)	9.4	11.2		13	2.8	22	320		
COC(=O)c1c2c(nn1C)C(=O)N1CCC[C@H]1C=N2	0.2	0.3	0.5		> 50000	35000	> 100000		
CO[C@@H]1Nc2ncccc2C(=O)N2CCC[C@@H]12	0.3	0.5	0.5		> 50000	13000	43000		
COc1nc(OC)c2c(n1)C(=O)N1CCC[C@H]1C=N2	0.1	0.2	0.3			42000			
CO[C@H]1Nc2ncccc2C(=O)N2CCC[C@@H]12	0.3	0.5	0.5		> 50000	13000	43000		

Further lines, with some results ahead:

ΔTm [2] [°C]	ΔTm [4] [°C]	ΔTm [6] [°C]	ΔTm [8] [°C]	Structure (SMILES)	IC50 [1] [nM]	IC50 [3] [nM]	IC50 [5] [nM]	IC50 [7] [nM]	IC50 [9] [nM]
0.1	0.2	0.4		COc1cc2c(cc1NC(=O)OCc1ccccc1)N=C[C@@H]1CCCN1C2=O	3200	4500	1800		
0.3	0.5		0.6	COC(=O)CCOc1cc2c(cc1OC)C(=O)N1CCC[C@H]1C=N2			4400		
0.2	0.4		0.6	COc1cc2c(cc1OCCCOCc1ccccc1)N=C[C@@H]1CCCN1C2=O			290	2300	2400
0.5	0.6		0.8	CCCCOC1CC[C@H]2C=Nc3cc(O)c(OC)cc3C(=O)N12 (some centres undefined)			430	1300	2700
0.1	0.2		0.4	O=C1c2cc3c(cc2N=C[C@@H]2CCCN12)OCO3			260	1900	1500
0.2	0.4		0.4	COc1cc2c(cc1OCc1ccccc1)N=C[C@@H]1CCCN1C2=O			1000	370	3000
0.1	0.3		0.5	O=C1c2cc3c(cc2N=C[C@@H]2CCCN12)OCCO3			460	3400	2700
0.3	0.4		0.6	O=C1c2ccccc2N=C[C@@H]2CCCN12			42000	38000	> 100000
0.3	0.5		0.6	COc1cc2c(cc1O)C(=O)N1CCC[C@H]1C=N2			200	2700	2700
